Most compounds without a hit are left out; they make up all but 3.2% or so of the library.
LEDGF integ inh: blockers of LEDGF/p75-dependent integrase strand transfer – biochemical, TR-FRET, high throughput, primary screen. hit rate 0.64% among 370,000. TR-FRET IN-LEDGF/p75 DNA integration, Eu/Cy5. inhibition, % at 3.7 µM. HIV-1 integrase (with human LEDGF/p75);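 active = inhibition above the screen-wide mean plus 3 SD, cut at about 13% in these data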;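 also: signal is the Cy5 over europium emission ratio at 671 and 618 nm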
mABHD4 FP: ABHD4 inhibitors, primary screen, biochemical, fluorescence polarization, mouse; (Lyso)-N-acylphosphatidylethanolamine lipase (Mus musculus), Q8VD66; hit rate 0.54% among 370,000; inhibition, % at 8.92 µM; purified mABHD4, FP-Rh probe fluorescence polarization;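 active = inhibition exceeding the mean over every tested compound plus 3 SD, cut at about 30% in these data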
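Test system: mABHD4 protein; Read-out basis: % inhibition; Incubation: 45 min + 60 min at 25 °C; Repeats: single replicate; Technique: fluorescence polarization with parallel and perpendicular emission, 525/598 nm; Compound: 8.92 µM, single dose; Benchmarks: full inhibition S159A mutant plus DMSO, zero as sample-well median.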
rCAG binder: binders of r(CAG) RNA repeats, primary screen, biochemical, fluorescence | r(CAG) RNA repeat, TO-PRO-1 dye displacement fluorescence | hit rate 1.3% among 370,000 | inhibition, % at 3 µM;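 active = inhibition above the plate cutoff, the mean of all test compounds on that plate plus 3 SD, cut at about 35% in these data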;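 also: higher means more dye released from RNA so lower well fluorescence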
HTRA1 inh: HTRA1 serine protease inhibitors, primary screen, biochemical, fluorescence polarization, HTS. Q92743. recombinant HTRA1, FP-rhodamine activity-based probe. inhibition, % at 5.96 µM. hit rate 0.5% among 340,000. AID 504803, 2011; in the data active = inhibition above about 36%
Target sequence (Q92743 whole entry, looked up): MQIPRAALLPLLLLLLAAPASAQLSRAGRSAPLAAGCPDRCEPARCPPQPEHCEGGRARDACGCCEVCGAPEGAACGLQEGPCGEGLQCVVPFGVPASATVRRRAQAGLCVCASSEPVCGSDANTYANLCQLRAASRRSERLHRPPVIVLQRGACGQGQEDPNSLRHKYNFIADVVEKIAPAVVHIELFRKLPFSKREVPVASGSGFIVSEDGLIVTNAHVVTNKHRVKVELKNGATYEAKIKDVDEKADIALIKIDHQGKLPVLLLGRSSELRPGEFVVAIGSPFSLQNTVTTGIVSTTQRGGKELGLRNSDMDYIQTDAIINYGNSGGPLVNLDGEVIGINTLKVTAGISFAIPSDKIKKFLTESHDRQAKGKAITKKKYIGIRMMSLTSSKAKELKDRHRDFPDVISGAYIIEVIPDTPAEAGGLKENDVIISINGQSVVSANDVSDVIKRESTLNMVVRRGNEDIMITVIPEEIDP
DAGLB inh: DAGLB lipase inhibitors, primary screen, biochemical, fluorescence, HTS. inhibition, % at 5.17 µM. hit rate 0.059% among 340,000. Diacylglycerol lipase-beta (Homo sapiens), Q8NCG7. HEK293T DAGLB membrane lysate, EnzChek fluorogenic substrate; in the data active = inhibition above about 34%
PRMT1 inh: PRMT1 methyltransferase inhibitors, primary screen, biochemical, fluorescence polarization. Protein arginine N-methyltransferase 1 (Homo sapiens), Q99873. recombinant PRMT1, activity-based probe fluorescence polarization. inhibition, % at 2.79 µM. hit rate 1.3% among 370,000;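 active = inhibition above about 21% made by adding two undisclosed values, limit read from the data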
rCAG binder conf: small molecules binding CAG repeat RNA – biochemical, fluorescence, confirmation; shares compounds with rCAG binder; r(CAG) RNA repeat, TO-PRO-1 dye displacement fluorescence; inhibition, % at 3 µM; hit rate 70% among 4,300; AID 652065, 2013;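 active = inhibition above a per-plate cutoff, the mean inhibition of sample wells plus 3 SD, cut at about 35% in these data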;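 also: loss of TO-PRO-1 fluorescence as compound displaces dye from 1x1 AA loop RNA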
dCAG dye counter: displacement of TO-PRO-1 from CAG DNA duplex, counter-screen for rCAG RNA repeat binder project, biochemical, fluorescence, TO-PRO-1 dye, d(CAG) DNA oligo; shares compounds with rCAG binder; hit rate 94% among 4,300; inhibition, % at 3 µM; d(CAG) DNA oligo TO-PRO-1 dye displacement;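 active = inhibition above its plate's cutoff, the mean test-well inhibition plus 3 SD, cut at about 4.8% in these data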;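 also: hits displace the dye from DNA and so lower well fluorescence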
Hits are given with their value.

What do the screens show for `CS(=O)(=O)c1ccc2c(c1)sc1nc(=O)c(/C=C3/C=CC(=O)C(O)=C3)c(N)n12`?
LEDGF integ inh: inactive; mABHD4 FP: inactive; rCAG binder: 39; HTRA1 inh: inactive; DAGLB inh: inactive; PRMT1 inh: inactive; rCAG binder conf: 48; dCAG dye counter: 18

Results for CCc1c(O)nc(SCC(=O)N2CCOCC2)n(-c2ccccc2)c1=O ?
LEDGF integ inh: inactive; mABHD4 FP: inactive; rCAG binder: inactive; HTRA1 inh: inactive; DAGLB inh: inactive; PRMT1 inh: inactive

How did CCc1ccc(-n2c(=S)sc3c(=O)n(-c4ccccc4)c(SCC(=O)O)nc32)cc1 do in these assays?
LEDGF integ inh: inactive; mABHD4 FP: inactive; rCAG binder: 41; HTRA1 inh: inactive; DAGLB inh: inactive; PRMT1 inh: inactive; rCAG binder conf: inactive; dCAG dye counter: 6.9

What do the screens show for `COC(=O)c1sc(N2C(=O)C(O)=C(C(=O)c3ccc(C)o3)C2c2cccs2)nc1C` (stereo unspecified)?
LEDGF integ inh: inactive; mABHD4 FP: inactive; rCAG binder: 48; HTRA1 inh: inactive; DAGLB inh: inactive; PRMT1 inh: inactive; rCAG binder conf: 48; dCAG dye counter: 17

How did Cc1ccc(F)c(S(=O)(=O)NC(=O)C2(C)CCN2C(=O)CC(c2ccccc2)c2ccccc2)c1 (stereo unspecified) do in these assays?
LEDGF integ inh: inactive; mABHD4 FP: inactive; rCAG binder: 49.1; PRMT1 inh: inactive; rCAG binder conf: 42.5; dCAG dye counter: 11.9

What do the screens show for `O=C(CCc1ccccc1)Nc1cc(NC(=O)CCc2ccccc2)cc(C(=O)O)c1`?
LEDGF integ inh: inactive; mABHD4 FP: inactive; rCAG binder: 40; HTRA1 inh: inactive; DAGLB inh: inactive; PRMT1 inh: inactive; rCAG binder conf: inactive; dCAG dye counter: inactive

Results for CC(=O)c1ccc(C(=O)N2CCCC(N3CCN(c4ccc(F)cc4)CC3)C2)s1 (stereo unspecified) ?
LEDGF integ inh: inactive; mABHD4 FP: inactive; rCAG binder: inactive; HTRA1 inh: inactive; DAGLB inh: inactive; PRMT1 inh: inactive

Results for O=C(Nc1ccc(C(=O)O)cc1)/C(=C\c1ccc2c(c1)OCO2)NC(=O)c1ccc(Br)cc1 ?
LEDGF integ inh: inactive; mABHD4 FP: inactive; rCAG binder: 39.0; HTRA1 inh: inactive; DAGLB inh: inactive; PRMT1 inh: inactive; rCAG binder conf: inactive; dCAG dye counter: 8.0

Results for CCCCC(=O)NC1(C(F)(F)F)C(=O)Nc2c1c(=O)[nH]c(=O)n2Cc1ccco1 (stereo unspecified) ?
LEDGF integ inh: inactive; mABHD4 FP: inactive; rCAG binder: inactive; HTRA1 inh: inactive; DAGLB inh: inactive; PRMT1 inh: inactive

Results for O=C1NN(c2ccccc2)C(=O)/C1=C\c1coc2ccc(O)cc2c1=O ?
LEDGF integ inh: inactive; mABHD4 FP: inactive; rCAG binder: 36; HTRA1 inh: inactive; DAGLB inh: inactive; PRMT1 inh: inactive; rCAG binder conf: inactive; dCAG dye counter: inactive

What do the screens show for `CCSc1nnc(NC(=O)c2c(-c3ccccc3Cl)noc2C)s1`?
LEDGF integ inh: inactive; mABHD4 FP: inactive; rCAG binder: inactive; HTRA1 inh: inactive; DAGLB inh: inactive; PRMT1 inh: inactive
